{
  "source": "ChEMBL document CHEMBL1137992",
  "about": "“Long hydrocarbon chain keto diols and diacids that favorably alter lipid disorders in vivo” (J Med Chem, 2004)",
  "format_in_all_cases": "functional",
  "key": {"[1]": {"system": "Rattus norvegicus", "assay": "Amount of glucose in obese Zucker rats at pre-treatment at a dose of 30 mg/kg/day", "procedure,_shortened": "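Female Zucker fatty rats [Crl:(Zuc)-faBR], 10–12 weeks old (400–500 g), gavaged daily with vehicle (20% EtOH/80% PEG-200, 0.25% of body weight) or compound. After a 6-h fast, blood glucose was read by glucometer from tail-prick blood of unanesthetized rats before dosing and after 1 and 2 weeks. Values are mean ± SEM.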"}, "[2]": {"system": "Rattus norvegicus", "assay": "Amount of nonesterified fatty acids in obese Zucker rats after 2 weeks of treatment at a dose of 30 mg/kg/day", "procedure,_shortened": "(§1)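 Female Zucker fatty rats [Crl:(Zuc)-faBR], 10–12 weeks old (400–500 g), dosed once daily by oral gavage in 20% EtOH/80% PEG-200 for up to 14 days. After a 6-h fast, serum was taken pre-dose, at day 7 (orbital venous plexus, O2/CO2 anaesthesia) and at day 14 (cardiac puncture), stored at −80 °C, and assayed on a Hitachi 912 automatic analyzer. Mean ± SEM.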"}, "[3]": {"system": "Rattus norvegicus", "assay": "Amount of nonesterified fatty acids in obese Zucker rats after 2 weeks of treatment at a dose of 100 mg/kg/day", "procedure,_shortened": "as §1"}, "[4]": {"system": "Rattus norvegicus", "assay": "Percent decrease in nonesterified fatty acids in obese Zucker rats after 2 weeks of treatment at a dose of 10 mg/kg/day", "design": "scale not given: the % may be the effect or the level left", "procedure,_shortened": "(§2)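 Female Zucker fatty rats [Crl:(Zuc)-faBR], 10–12 weeks, 400–500 g, acclimated 7 days on chow. Compound or vehicle (20% EtOH/80% PEG-200) given by daily oral gavage for 2 weeks, 0–100 mg/kg/day. After a 6 h fast, blood was taken before dosing, at 1 wk and at 2 wk. Serum lipids, NEFA and insulin (ELISA) were measured; glucose by glucometer. HDL/non-HDL-C came from Superose 6 gel-filtration profiles. Values are % change from pretreatment, mean ± SEM.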"}, "[5]": {"system": "Rattus norvegicus", "assay": "Percent increase in insulin in obese Zucker rats after 2 weeks of treatment at a dose of 30 mg/kg/day", "procedure,_shortened": "as §2"}, "[6]": {"system": "Rattus norvegicus", "assay": "Percent decrease in triglycerides in obese Zucker rats after 2 weeks of treatment at a dose of 30 mg/kg/day", "design": "scale not given: the % may be the effect or the level left", "procedure,_shortened": "as §2"}, "[7]": {"system": "Rattus norvegicus", "assay": "Percent increase in non-HDL-cholesterol in obese Zucker rats after 2 weeks of treatment at a dose of 30 mg/kg/day", "procedure,_shortened": "as §2"}, "[8]": {"system": "Rattus norvegicus", "assay": "Percent decrease in HDL-cholesterol in obese Zucker rats after 1 week of treatment at a dose of 3 mg/kg/day", "design": "scale not given: the % may be the effect or the level left", "procedure,_shortened": "as §2"}},
  "data": [
    {"smiles": "CC(C)(CCCCC(=O)CCCCC(C)(C)C(=O)O)C(=O)O", "values": [
      {"measurement": "Activity", "setting": "[1]", "value": 103, "unit": "mg/dL"},
      {"measurement": "Activity", "setting": "[2]", "value": 1.1, "unit": "mg/dL"},
      {"measurement": "Activity", "setting": "[3]", "value": 0.66, "unit": "mg/dL"}
    ]},
    {"smiles": "CC(C)(CCCCCC(=O)CCCCCC(C)(C)C(=O)O)C(=O)O", "values": [
      {"measurement": "Activity", "setting": "[4]", "value": -21, "unit": "%"},
      {"measurement": "Activity", "setting": "[5]", "value": -21, "unit": "%"},
      {"measurement": "Activity", "setting": "[6]", "value": -52, "unit": "%"}
    ]},
    {"smiles": "CC(C)(CO)CCCCC(=O)CCCCC(C)(C)CO", "values": [
      {"measurement": "Activity", "setting": "[7]", "value": 27, "unit": "%"},
      {"measurement": "Activity", "setting": "[8]", "value": -10, "unit": "%"}
    ]}
  ]
}
